Our source for the MIC and CC50 values is ChEMBL document CHEMBL1817648, “Synthesis and in vitro antibacterial activity of a series of novel gatifloxacin derivatives” (Eur J Med Chem, 2011).

In general, MIC refers to the least concentration at which growth counts as inhibited. The term CC50 denotes the concentration that lowers cell viability or growth by half.

SMILES strings stand for the structures. ≈ marks a conversion by molar mass, not a printed value.

Data set [1] deals with Enterococcus faecalis. The experiment in a line: Antibacterial activity against Enterococcus faecalis 08-10 after 18 to 24 hrs by NCCLS M100-S11 two fold serial dilution method. The class given is functional.
In data set [2] the test system is Escherichia coli. The experiment in a line: Antibacterial activity against Escherichia coli 08-21 after 18 to 24 hrs by NCCLS M100-S11 two fold serial dilution method. The data set is classed as functional.
The test system of data set [3] is Staphylococcus epidermidis. The experiment in a line: Antibacterial activity against methicillin-sensitive Staphylococcus epidermidis 09-3 after 18 to 24 hrs by NCCLS M100-S11 two fold serial dilution method. The class given is functional. The procedure, abridged:
(§1)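 Two-fold serial dilution in agar medium. MIC read as the lowest concentration giving complete inhibition of bacterial growth after incubation at 35 °C for 18–24 h.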

Data set [4] deals with Enterococcus faecium. The experiment in a line: Antibacterial activity against Enterococcus faecium 08-2 after 18 to 24 hrs by NCCLS M100-S11 two fold serial dilution method. The class given is functional.
The subject of data set [5] is Pseudomonas aeruginosa. The experiment in a line: Antibacterial activity against Pseudomonas aeruginosa ATCC 27853 after 18 to 24 hrs by NCCLS M100-S11 two fold serial dilution method. The data set is classed as functional.
In data set [6] the test system is Pseudomonas aeruginosa. The experiment in a line: Antibacterial activity against Pseudomonas aeruginosa 09-32 after 18 to 24 hrs by NCCLS M100-S11 two fold serial dilution method. The data set is classed as functional.
Data set [7] has as its system Staphylococcus aureus. The experiment in a line: Antibacterial activity against methicillin-sensitive Staphylococcus aureus 08-1 after 18 to 24 hrs by NCCLS M100-S11 two fold serial dilution method. The data set is classed as functional.
For data set [8], the system named is Enterococcus faecium. The experiment in a line: Antibacterial activity against Enterococcus faecium 08-7 after 18 to 24 hrs by NCCLS M100-S11 two fold serial dilution method. The class given is functional.
For data set [9], the system named is Staphylococcus epidermidis. Nature of the data set: Antibacterial activity against methicillin-sensitive Staphylococcus epidermidis 09-6 after 18 to 24 hrs by NCCLS M100-S11 two fold serial dilution method. The class given is functional. The procedure, abridged: as §1
Data set [10] relates to Staphylococcus aureus. Nature of the data set: Antibacterial activity against Staphylococcus aureus ATCC 25923 after 18 to 24 hrs by NCCLS M100-S11 two fold serial dilution method. Particulars: ATCC25923. The data set is classed as functional.
Data set [11] has as its system Escherichia coli. The experiment in a line: Antibacterial activity against Escherichia coli 08-22 after 18 to 24 hrs by NCCLS M100-S11 two fold serial dilution method. The data set is classed as functional.
The subject of data set [12] is Klebsiella pneumoniae. Nature of the data set: Antibacterial activity against Klebsiella pneumoniae 09-23 after 18 to 24 hrs by NCCLS M100-S11 two fold serial dilution method. The class given is functional.
Data set [13] relates to Klebsiella pneumoniae. The experiment in a line: Antibacterial activity against Klebsiella pneumoniae 09-22 after 18 to 24 hrs by NCCLS M100-S11 two fold serial dilution method. The data set is classed as functional.
Data set [14] deals with Streptococcus pneumoniae. Nature of the data set: Antibacterial activity against Streptococcus pneumoniae 08-2 after 18 to 24 hrs by NCCLS M100-S11 two fold serial dilution method. The class given is functional.
For data set [15], the system named is Escherichia coli. Nature of the data set: Antibacterial activity against Escherichia coli ATCC 25922 after 18 to 24 hrs by NCCLS M100-S11 two fold serial dilution method. To be noted: ATCC25922. The class given is functional.
Data set [16] concerns Staphylococcus aureus. The experiment in a line: Antibacterial activity against methicillin-resistant Staphylococcus aureus 08-1 after 18 to 24 hrs by NCCLS M100-S11 two fold serial dilution method. The data set is classed as functional. The procedure, abridged: as §1
The subject of data set [17] is Pseudomonas aeruginosa. The experiment in a line: Antibacterial activity against Pseudomonas aeruginosa 09-33 after 18 to 24 hrs by NCCLS M100-S11 two fold serial dilution method. The data set is classed as functional.
Data set [18] deals with Streptococcus pneumoniae. Nature of the data set: Antibacterial activity against Streptococcus pneumoniae 08-4 after 18 to 24 hrs by NCCLS M100-S11 two fold serial dilution method. The class given is functional.
Data set [19] relates to Pseudomonas aeruginosa. The experiment in a line: Antibacterial activity against Pseudomonas aeruginosa 09-34 after 18 to 24 hrs by NCCLS M100-S11 two fold serial dilution method. The class given is functional.
The nature of data set [20]: Cytotoxicity against african green monkey Vero cells after 72 hrs by MTT assay. To be noted: chlorocebus sabaeus. The class given is cell-based. A digest of the protocol: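 Vero cells were kept in Minimum Essential Medium with Earle's salts plus 10% fetal bovine serum at 37 °C under 5% CO₂. Cells were seeded at 1 × 10⁴ per well and allowed to recover 24 h. Medium was then replaced with assay medium containing compound or no drug, and cells were exposed for 72 h. CC₅₀ is the 50% cellular cytotoxic concentration.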

Data set [21] relates to Staphylococcus epidermidis. The experiment in a line: Antibacterial activity against methicillin-resistant Staphylococcus epidermidis 09-4 after 18 to 24 hrs by NCCLS M100-S11 two fold serial dilution method. The class given is functional. A digest of the protocol: as §1
For data set [22], the system named is Enterococcus faecalis. The experiment in a line: Antibacterial activity against Enterococcus faecalis 08-12 after 18 to 24 hrs by NCCLS M100-S11 two fold serial dilution method. The data set is classed as functional.

As to `COc1c(N2CCN(CC#N)C(C)C2)c(F)cc2c(=O)c(C(=O)O)cn(C3CC3)c12` (stereo not drawn), the MIC in data set [1] came out at 8 µg/mL (≈ 19.3 µM); in [2], 8 µg/mL (≈ 19.3 µM); in data set [3], 0.25 µg/mL (≈ 0.603 µM); in data set [4], 8 µg/mL (≈ 19.3 µM); in data set [5] it was 2 µg/mL (≈ 4.83 µM); in [6], 0.25 µg/mL (≈ 0.603 µM). Further, the minimum inhibitory concentration (MIC) in data set [7] came out at 1 µg/mL (≈ 2.41 µM); in data set [8], 8 µg/mL (≈ 19.3 µM); in [9] it was 0.25 µg/mL (≈ 0.603 µM); in data set [10] it was 1 µg/mL (≈ 2.41 µM); in data set [11] it was 8 µg/mL (≈ 19.3 µM); in data set [12] it was 2 µg/mL (≈ 4.83 µM). In addition, the minimal inhibitory concentration (MIC) in data set [13] came out at 2 µg/mL (≈ 4.83 µM); in [14] it was 8 µg/mL (≈ 19.3 µM); in [15], 4 µg/mL (≈ 9.65 µM); in data set [16], 1 µg/mL (≈ 2.41 µM); in [17], 32 µg/mL (≈ 77.2 µM); in [18], 1 µg/mL (≈ 2.41 µM). In addition, the MIC amounted to 2 µg/mL (≈ 4.83 µM) in data set [19], 0.25 µg/mL (≈ 0.603 µM) in data set [21] and 8 µg/mL (≈ 19.3 µM) in data set [22]. In data set [20], this molecule returned a CC50 at 72 h of 354 µg/mL (≈ 853 µM).
For `COc1c(N2CCN(CCC#N)C(C)C2)c(F)cc2c(=O)c(C(=O)O)cn(C3CC3)c12` (stereo not drawn), the MIC in [1] stood at 64 µg/mL (≈ 149 µM); in [2] it was 32 µg/mL (≈ 74.7 µM); in data set [3], 0.25 µg/mL (≈ 0.583 µM); in data set [4], 32 µg/mL (≈ 74.7 µM); in [5] it was 8 µg/mL (≈ 18.7 µM); in [6], 4 µg/mL (≈ 9.34 µM). For the same molecule, the MIC in data set [7] was found to be 4 µg/mL (≈ 9.34 µM); in [8], 32 µg/mL (≈ 74.7 µM); in [9] it was 2 µg/mL (≈ 4.67 µM); in data set [10], 2 µg/mL (≈ 4.67 µM); in data set [11], 64 µg/mL (≈ 149 µM); in data set [12], 32 µg/mL (≈ 74.7 µM). Besides, the MIC in data set [13] was determined as 32 µg/mL (≈ 74.7 µM); in data set [14] it was 32 µg/mL (≈ 74.7 µM); in data set [15] it was 16 µg/mL (≈ 37.3 µM); in [16] it was 4 µg/mL (≈ 9.34 µM); in [17] it was 128 µg/mL (≈ 299 µM); in data set [18] it was 4 µg/mL (≈ 9.34 µM). In addition, the minimal inhibitory concentration (MIC) in [19] worked out at 16 µg/mL (≈ 37.3 µM); in [21], 2 µg/mL (≈ 4.67 µM); in [22] it was 32 µg/mL (≈ 74.7 µM). The 50% cytotoxic concentration (CC50) at 72 h in data set [20] turned out to be 500 µg/mL (≈ 1170 µM).
For the molecule `COC(=O)CN1CCN(c2c(F)cc3c(=O)c(C(=O)O)cn(C4CC4)c3c2OC)CC1C` (stereo not drawn), the MIC in [1] is above 128 µg/mL; in [2] it was above 128 µg/mL; in [3], 32 µg/mL (≈ 71.5 µM); in [4], above 128 µg/mL; in data set [5] it was 128 µg/mL (≈ 286 µM); in data set [6] it was 128 µg/mL (≈ 286 µM). Besides, the MIC is 32 µg/mL (≈ 71.5 µM) in data set [7]; above 128 µg/mL in [8]; 32 µg/mL (≈ 71.5 µM) in data set [9]; 8 µg/mL (≈ 17.9 µM) in [10]; above 128 µg/mL in [11]; above 128 µg/mL in data set [12]. In addition, the MIC is 128 µg/mL (≈ 286 µM) in data set [13]; above 128 µg/mL in data set [14]; 128 µg/mL (≈ 286 µM) in data set [15]; 128 µg/mL (≈ 286 µM) in [16]; 128 µg/mL (≈ 286 µM) in data set [17]; above 128 µg/mL in data set [18]. The MIC in data set [19] is above 128 µg/mL; in [21], 32 µg/mL (≈ 71.5 µM); in data set [22], above 128 µg/mL. The molecule also gave a 50% cytotoxic concentration (CC50) at 72 h in data set [20] of 500 µg/mL (≈ 1120 µM).
With `COC(=O)CCN1CCN(c2c(F)cc3c(=O)c(C(=O)O)cn(C4CC4)c3c2OC)CC1C` (stereo not drawn), the minimal inhibitory concentration (MIC) in [1], in data set [2], in data set [3], in data set [4], in [5] and in data set [6] was above 128 µg/mL each time. The MIC in [7] was 4 µg/mL (≈ 8.67 µM); in data set [8], above 128 µg/mL; in data set [9], above 128 µg/mL; in data set [10], 8 µg/mL (≈ 17.3 µM); in data set [11] it was above 128 µg/mL; in data set [12], above 128 µg/mL. For the same molecule, the minimum inhibitory concentration (MIC) in data set [13] is above 128 µg/mL; in data set [14], above 128 µg/mL; in data set [15], above 128 µg/mL; in data set [16], 4 µg/mL (≈ 8.67 µM); in data set [17], above 128 µg/mL; in [18], above 128 µg/mL. For the same molecule, the minimal inhibitory concentration (MIC) in [19], in data set [21] and in data set [22] was above 128 µg/mL throughout. Besides, in [20], the half-maximal cytotoxic concentration (CC50) at 72 h is above 1000 µg/mL.
